Reference: ChEMBL document CHEMBL1148787, “Novel substituted (pyridin-3-yl)phenyloxazolidinones: antibacterial agents with reduced activity against monoamine oxidase A and increased solubility” (J Med Chem, 2007)
≈ marks a conversion by molar mass, not a printed value.

Key:
[1] = Half life in Wistar rat at 10 mg/kg, iv; type: ADME, organism-based; set-up: dose 10 mg/kg, route intravenous; conditions: in vivo
Procedure, shortened: (§1)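 Groups of three Wistar Han rats; bolus injection via cannulated jugular vein at 2 or 10 mg/kg. Serial 200 µL whole-blood samples at time intervals; plasma levels by LC-MS/MS; parameters by noncompartmental analysis.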

[2] = Clearance in Wistar rat at 10 mg/kg, iv; type: ADME, organism-based; set-up: dose 10 mg/kg, route intravenous; conditions: in vivo; procedure, shortened: as §1
[3] = Volume of distribution in Wistar rat at 10 mg/kg, iv; type: ADME, organism-based; set-up: dose 10 mg/kg, route intravenous; conditions: in vivo, read-out: Vdss; procedure, shortened: as §1
Staphylococcus aureus = assay: Antibacterial activity against methicillin-susceptible Staphylococcus aureus AP601055; type: functional
Procedure, shortened: (§2)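 CLSI broth microdilution, 64 to 0.06 µg/mL, 2% DMSO final. Media: S. aureus, Mueller Hinton broth; H. influenzae, MHB plus 0.5% yeast extract, 15 µg/mL hematin, 1.5 µg/mL NAD; S. pneumoniae, MHB plus 0.65% lysed horse blood. 35 °C, aerobic (S. aureus) or 5% CO2.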

Streptococcus pneumoniae [4] = assay: Antibacterial activity against penicillin-susceptible Streptococcus pneumoniae AP671401; type: functional; procedure, shortened: as §2
Streptococcus pneumoniae [5] = assay: Antibacterial activity against linezolid-resistant Streptococcus pneumoniae; type: functional
Procedure, shortened: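 Broth microdilution per CLSI guidelines. Compounds were dissolved in 100% DMSO and diluted to 2% DMSO (v/v), 64 to 0.06 µg/mL, in 2.2% (w/v) Mueller Hinton broth with 0.65% (v/v) lysed horse blood. Plates were incubated at 35 °C in 5% CO2 and read at 620 nm.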

Haemophilus influenzae = assay: Antibacterial activity against Haemophilus influenzae ATCC 51907; type: functional; procedure, shortened: as §2
[6] = Solubility by nephelometric analysis; type: physicochemical
Procedure, shortened: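 Nephelometry after diluting compounds into the MAO-A assay mixture (100 mM potassium phosphate, pH 7.4).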

[7] = molecular target: T1, Amine oxidase [flavin-containing] A (Homo sapiens, UniProt P21397); assay: Inhibition of human liver MAOA expressed in yeast
T1 sequence (P21397 whole entry): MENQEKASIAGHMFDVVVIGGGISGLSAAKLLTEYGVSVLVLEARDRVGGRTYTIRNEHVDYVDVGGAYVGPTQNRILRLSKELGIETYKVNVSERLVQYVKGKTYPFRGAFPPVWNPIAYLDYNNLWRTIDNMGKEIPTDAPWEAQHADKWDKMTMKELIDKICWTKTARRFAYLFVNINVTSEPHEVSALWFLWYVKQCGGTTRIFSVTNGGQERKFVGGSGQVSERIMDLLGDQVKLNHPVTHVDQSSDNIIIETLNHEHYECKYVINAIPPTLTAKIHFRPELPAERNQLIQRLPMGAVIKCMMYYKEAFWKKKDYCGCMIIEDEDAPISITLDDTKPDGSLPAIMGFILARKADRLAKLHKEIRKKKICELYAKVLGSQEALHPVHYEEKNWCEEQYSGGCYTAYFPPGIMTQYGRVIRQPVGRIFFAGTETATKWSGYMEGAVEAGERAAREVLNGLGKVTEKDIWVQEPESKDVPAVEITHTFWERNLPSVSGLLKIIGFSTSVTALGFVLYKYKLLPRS

[8] = AUC in Wistar rat at 10 mg/kg, iv; type: ADME, organism-based; set-up: dose 10 mg/kg, route intravenous; conditions: plasma; procedure, shortened: as §1
[9] = Oral bioavailability in Wistar rat at 10 mg/kg, po; type: ADME, organism-based; conditions: in vivo
Procedure, shortened: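 Wistar Han rats, groups of three; 10 mg/kg given by oral gavage, compared against iv dosing. Serial whole-blood sampling, plasma drug by LC-MS/MS, noncompartmental pharmacokinetic analysis.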

Homo sapiens = species on record: Homo sapiens; assay: Protein binding in human plasma; conditions: read-out: PPB (converted)
[10] = Half life in Wistar rat at 2 mg/kg, iv; type: ADME, organism-based; set-up: dose 2 mg/kg, route intravenous; conditions: in vivo; procedure, shortened: as §1
[11] = Clearance in Wistar rat at 2 mg/kg, iv; type: ADME, organism-based; set-up: dose 2 mg/kg, route intravenous; conditions: in vivo; procedure, shortened: as §1
[12] = Volume of distribution in Wistar rat at 2 mg/kg, iv; type: ADME, organism-based; set-up: dose 2 mg/kg, route intravenous; conditions: in vivo, read-out: Vdss; procedure, shortened: as §1
Rattus norvegicus = assay: AUC in Wistar rat at 2 mg/kg, iv; type: ADME, organism-based, Plasma; set-up: dose 2 mg/kg, route intravenous; conditions: in vivo; procedure, shortened: as §1
Cytochrome P450 1A2 = molecular target: T2, Cytochrome P450 1A2 (Homo sapiens, UniProt P05177); assay: Inhibition of human recombinant CYP1A2; type: ADME
T2 sequence (P05177 whole entry): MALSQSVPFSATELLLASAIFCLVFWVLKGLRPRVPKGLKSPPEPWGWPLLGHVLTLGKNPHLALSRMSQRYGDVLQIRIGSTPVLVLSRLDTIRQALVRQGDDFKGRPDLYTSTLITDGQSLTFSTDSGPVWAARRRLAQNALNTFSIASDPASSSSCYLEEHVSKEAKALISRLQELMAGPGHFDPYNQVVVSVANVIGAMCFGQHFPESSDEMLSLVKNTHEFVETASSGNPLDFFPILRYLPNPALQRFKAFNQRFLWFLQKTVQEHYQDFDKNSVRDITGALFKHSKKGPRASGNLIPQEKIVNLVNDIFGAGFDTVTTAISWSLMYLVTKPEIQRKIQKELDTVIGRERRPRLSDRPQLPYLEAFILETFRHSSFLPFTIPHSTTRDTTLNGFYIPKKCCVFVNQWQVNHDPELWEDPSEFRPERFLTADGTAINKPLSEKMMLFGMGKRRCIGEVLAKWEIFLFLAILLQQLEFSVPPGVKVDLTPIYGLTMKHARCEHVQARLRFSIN
Procedure, shortened: (§3)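 Recombinant human P450s, compound at 0.2-20 µM; fluorogenic substrates: 3-cyano-7-ethoxycoumarin (1A2), 7-methoxy-4-trifluoromethylcoumarin (2C9, 2C19), 7-methoxy-4-(aminomethyl)coumarin (2D6). Fluorescence detection; IC50 determined.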

Cytochrome P450 2C9 = Cytochrome P450 2C9 (Homo sapiens, UniProt P11712); assay: Inhibition of human recombinant CYP2C9; type: ADME; procedure, shortened: as §3
Cytochrome P450 2C19 = Cytochrome P450 2C19 (Homo sapiens, UniProt P33261); assay: Inhibition of human recombinant CYP2C19; type: ADME; procedure, shortened: as §3
Cytochrome P450 2D6 = Cytochrome P450 2D6 (Homo sapiens, UniProt P10635); assay: Inhibition of human recombinant CYP2D6; type: ADME; procedure, shortened: as §3
Cytochrome P450 3A4 = Cytochrome P450 3A4 (Homo sapiens, UniProt P08684); assay: Inhibition of human recombinant CYP3A4; type: ADME
Mus musculus [13] = assay: AUC in Streptococcus pneumoniae 548 infected mouse lung infection model at 40 mg/kg/day, po; type: ADME, organism-based; set-up: route oral; conditions: in vivo
Procedure, shortened: (§4)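 CD-1 mice; oral gavage at 40 or 80 mg/kg. Groups of three sacrificed at timed intervals, whole blood taken by cardiac puncture; plasma treated with methanol containing internal standard and quantified by LC-MS/MS against standard curve.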

Mus musculus [14] = assay: AUC in Streptococcus pneumoniae 548 infected mouse lung infection model at 80 mg/kg/day, po; type: ADME, organism-based; set-up: route oral; conditions: in vivo; procedure, shortened: as §4
Streptococcus pneumoniae [15] = assay: Antibacterial activity against Streptococcus pneumoniae 548 infected mouse lung infection model assessed as reduction in bacterial count at 40 mg/kg/day, po relative to control; type: functional
Procedure, shortened: (§5)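 Groups of 10 CD-1 mice infected intratracheally, 1 × 10^5 cfu/lung. Oral gavage of compound or vehicle started 18 h post-infection. Lungs removed 24 h after treatment start, homogenized, serially diluted onto Tryptic Soy agar with 5% sheep blood; log CFU reduction versus vehicle group.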

Streptococcus pneumoniae [16] = assay: Antibacterial activity against Streptococcus pneumoniae 548 infected mouse lung infection model assessed as reduction in bacterial count at 80 mg/kg/day, po relative to control; type: functional; procedure, shortened: as §5

Chain of Cytochrome P450 2D6 (P10635 whole entry): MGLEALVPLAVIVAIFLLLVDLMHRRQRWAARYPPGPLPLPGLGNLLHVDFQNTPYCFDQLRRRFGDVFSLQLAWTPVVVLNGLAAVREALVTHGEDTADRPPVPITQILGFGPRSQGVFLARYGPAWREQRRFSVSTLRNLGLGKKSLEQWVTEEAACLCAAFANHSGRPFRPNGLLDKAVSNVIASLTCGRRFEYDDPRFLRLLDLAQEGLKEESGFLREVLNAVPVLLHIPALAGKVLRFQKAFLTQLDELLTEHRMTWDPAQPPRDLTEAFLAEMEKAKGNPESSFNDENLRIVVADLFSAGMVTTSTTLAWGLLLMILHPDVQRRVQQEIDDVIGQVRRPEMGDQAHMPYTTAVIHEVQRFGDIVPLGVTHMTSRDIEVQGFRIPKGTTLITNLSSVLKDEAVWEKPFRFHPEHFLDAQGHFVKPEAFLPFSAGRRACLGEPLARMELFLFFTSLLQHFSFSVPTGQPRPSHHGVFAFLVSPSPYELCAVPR
Chain of Cytochrome P450 3A4 (P08684 whole entry): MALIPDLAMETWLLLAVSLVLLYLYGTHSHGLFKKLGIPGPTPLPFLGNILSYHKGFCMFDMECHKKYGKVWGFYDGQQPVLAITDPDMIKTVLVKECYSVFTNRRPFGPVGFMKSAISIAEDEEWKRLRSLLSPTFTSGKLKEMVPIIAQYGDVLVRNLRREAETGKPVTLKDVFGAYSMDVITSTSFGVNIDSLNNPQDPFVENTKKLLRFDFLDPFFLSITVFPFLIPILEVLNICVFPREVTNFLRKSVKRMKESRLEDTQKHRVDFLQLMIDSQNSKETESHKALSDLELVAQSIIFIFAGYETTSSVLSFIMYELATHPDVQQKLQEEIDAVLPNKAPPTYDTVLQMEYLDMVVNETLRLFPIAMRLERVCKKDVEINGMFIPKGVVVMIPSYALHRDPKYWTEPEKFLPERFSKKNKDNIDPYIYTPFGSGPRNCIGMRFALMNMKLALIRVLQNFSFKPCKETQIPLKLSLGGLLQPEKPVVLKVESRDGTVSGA
Chain of Cytochrome P450 2C19 (P33261 whole entry): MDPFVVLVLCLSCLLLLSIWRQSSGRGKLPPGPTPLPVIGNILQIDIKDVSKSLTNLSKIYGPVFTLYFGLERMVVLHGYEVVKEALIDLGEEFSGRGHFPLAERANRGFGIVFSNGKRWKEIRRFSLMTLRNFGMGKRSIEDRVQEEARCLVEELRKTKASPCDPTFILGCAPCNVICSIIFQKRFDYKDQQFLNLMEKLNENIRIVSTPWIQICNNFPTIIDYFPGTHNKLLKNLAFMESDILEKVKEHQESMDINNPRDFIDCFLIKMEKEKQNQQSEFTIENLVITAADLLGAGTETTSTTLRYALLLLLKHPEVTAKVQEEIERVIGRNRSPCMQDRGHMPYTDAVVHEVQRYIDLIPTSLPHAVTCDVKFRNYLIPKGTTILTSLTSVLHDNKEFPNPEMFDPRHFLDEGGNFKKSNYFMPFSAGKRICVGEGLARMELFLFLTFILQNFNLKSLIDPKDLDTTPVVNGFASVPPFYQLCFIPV
Chain of Cytochrome P450 2C9 (P11712 whole entry): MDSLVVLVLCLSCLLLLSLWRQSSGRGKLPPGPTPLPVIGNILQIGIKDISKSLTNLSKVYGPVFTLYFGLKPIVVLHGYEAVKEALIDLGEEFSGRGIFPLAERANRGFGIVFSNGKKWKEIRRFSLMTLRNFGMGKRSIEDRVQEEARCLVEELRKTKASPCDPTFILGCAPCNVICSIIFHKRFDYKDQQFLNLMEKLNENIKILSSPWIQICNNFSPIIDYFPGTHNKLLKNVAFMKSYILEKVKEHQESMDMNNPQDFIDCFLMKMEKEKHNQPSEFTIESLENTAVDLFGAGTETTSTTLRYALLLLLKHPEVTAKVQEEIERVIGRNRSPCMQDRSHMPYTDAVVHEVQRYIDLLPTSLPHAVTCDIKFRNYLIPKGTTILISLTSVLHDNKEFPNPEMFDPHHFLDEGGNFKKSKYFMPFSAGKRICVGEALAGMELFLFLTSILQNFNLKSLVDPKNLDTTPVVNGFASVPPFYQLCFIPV

Compound | half-life [1] | clearance [2] | Vd [3] | MIC (Staphylococcus aureus) | MIC (Streptococcus pneumoniae [4]) | MIC (Streptococcus pneumoniae [5]) | MIC (Haemophilus influenzae) | solubility kinetic [6] | Ki [7] | AUC [8] | bioavailability [9] | fraction unbound (Homo sapiens) | half-life [10] | clearance [11] | Vd [12] | AUC (Rattus norvegicus) | further results
C[C@H](O)c1ccc(-c2ccc(N3C[C@H](Cn4ccnn4)OC3=O)cc2F)cn1 | 1 h | 25 mL/min/kg | 1.3 L/kg | 0.5 µg/mL (≈ 1.3 µM) | < 0.06 µg/mL | 1 µg/mL (≈ 2.61 µM) | 2 µg/mL (≈ 5.22 µM) | > 400 µM | 5.9 µM | 6700 ng·h/mL | 100% | – | – | – | – | – | –
O=C1O[C@@H](Cn2ccnn2)CN1c1ccc(-c2ccc(C(O)CO)nc2)c(F)c1 (some centres undefined) | 0.45 h | 43 mL/min/kg | 1 L/kg | 0.25 µg/mL (≈ 0.626 µM) | < 0.06 µg/mL | 1 µg/mL (≈ 2.5 µM) | 1 µg/mL (≈ 2.5 µM) | > 400 µM | – | 3900 ng·h/mL | – | 0.54 | – | – | – | – | –
Cc1cn(CC(=O)c2ccc(-c3ccc(N4C[C@H](Cn5ccnn5)OC4=O)cc3F)cn2)c(C)n1 | – | – | – | 0.25 µg/mL (≈ 0.526 µM) | < 0.06 µg/mL | 0.25 µg/mL (≈ 0.526 µM) | 2 µg/mL (≈ 4.21 µM) | 25 µM (≈ 11.9 µg/mL) | > 11 µM | – | 14% | 0.12 | 1 h | 13 mL/min/kg | 0.9 L/kg | 2.6 ug/hr.ml | –
CCc1nccn1CC(=O)c1ccc(-c2ccc(N3C[C@H](Cn4ccnn4)OC3=O)cc2F)cn1 | – | – | – | 0.5 µg/mL (≈ 1.05 µM) | < 0.06 µg/mL | 0.5 µg/mL (≈ 1.05 µM) | 4 µg/mL (≈ 8.41 µM) | 100 µM (≈ 47.5 µg/mL) | > 44 µM | – | – | – | 0.6 h | 23 mL/min/kg | 0.9 L/kg | 1.6 ug/hr.ml | –
Cc1cnc(C)n1CC(=O)c1ccc(-c2ccc(N3C[C@H](Cn4ccnn4)OC3=O)cc2F)cn1 | – | – | – | 0.25 µg/mL (≈ 0.526 µM) | < 0.06 µg/mL | 0.5 µg/mL (≈ 1.05 µM) | 4 µg/mL (≈ 8.41 µM) | 50 µM (≈ 23.8 µg/mL) | 19 µM | – | 73% | 0.1 | 1.8 h | 10 mL/min/kg | 1.4 L/kg | 3.3 ug/hr.ml | IC50 (Cytochrome P450 1A2): > 20 µM; IC50 (Cytochrome P450 2C9): > 20 µM; IC50 (Cytochrome P450 2C19): > 20 µM; IC50 (Cytochrome P450 2D6): > 20 µM; IC50 (Cytochrome P450 3A4): 10.7 µM; AUC (Mus musculus [13]): 17400 ng·h/mL; AUC (Mus musculus [14]): 31000 ng·h/mL; Log10 cfu (Streptococcus pneumoniae [15]): 1.94; Log10 cfu (Streptococcus pneumoniae [16]): 2.57
O=C(CC1CCNCC1)c1ccc(-c2ccc(N3C[C@H](Cn4ccnn4)OC3=O)cc2F)cn1 | 2.4 h | 196 mL/min/kg | 15 L/kg | 1 µg/mL (≈ 2.15 µM) | 0.13 µg/mL (≈ 0.28 µM) | 0.5 µg/mL (≈ 1.08 µM) | 8 µg/mL (≈ 17.2 µM) | > 400 µM | 28 µM | 800 ng·h/mL | – | – | – | – | – | – | –
Cc1nccn1CC(=O)c1ccc(-c2ccc(N3C[C@H](Cn4ccnn4)OC3=O)cc2F)cn1 | 0.4 h | 62 mL/min/kg | 0.3 L/kg | 0.5 µg/mL (≈ 1.08 µM) | 0.13 µg/mL (≈ 0.282 µM) | 0.5 µg/mL (≈ 1.08 µM) | 2 µg/mL (≈ 4.33 µM) | 200 µM (≈ 92.3 µg/mL) | > 89 µM | 1200 ng·h/mL | 100% | 0.25 | – | – | – | – | IC50 (Cytochrome P450 1A2): > 20 µM; IC50 (Cytochrome P450 2C9): > 20 µM; IC50 (Cytochrome P450 2C19): > 20 µM; IC50 (Cytochrome P450 2D6): > 20 µM; IC50 (Cytochrome P450 3A4): > 20 µM
O=C(c1ccc(-c2ccc(N3C[C@H](Cn4ccnn4)OC3=O)cc2F)cn1)C1CCNCC1 | 2.4 h | 38 mL/min/kg | 3.8 L/kg | 0.5 µg/mL (≈ 1.11 µM) | 0.13 µg/mL (≈ 0.289 µM) | 0.5 µg/mL (≈ 1.11 µM) | 4 µg/mL (≈ 8.88 µM) | 100 µM (≈ 45 µg/mL) | > 44 µM | 4000 ng·h/mL | – | – | – | – | – | – | –
CC(=O)NC[C@H]1CN(c2ccc(N3CCOCC3)c(F)c2)C(=O)O1 [LINEZOLID] | – | – | – | – | – | – | – | – | – | – | – | – | – | – | – | – | AUC (Mus musculus [13]): 45700 ng·h/mL; AUC (Mus musculus [14]): 105000 ng·h/mL; Log10 cfu (Streptococcus pneumoniae [16]): 3.89
